Data reported in ChEMBL document CHEMBL1811845, “Modulation of GABAA-receptors by honokiol and derivatives: subtype selectivity and structure-activity relationship” (J Med Chem, 2011).

How the values were obtained:
[1] = biological target: T1, GABA-A receptor; GABA-A site (alpha1/beta2 interface) (Homo sapiens, UniProt P14867+P47870); test: Modulation of GABA Aalpha1beta2 receptor expressed in Xenopus laevis oocytes assessed as potentiation of GABA-induced chloride current at holding potential -70 mV by two-microelectrode voltage clamp technique; type: cell-based, Oocyte
T1 sequence (P14867 whole entry): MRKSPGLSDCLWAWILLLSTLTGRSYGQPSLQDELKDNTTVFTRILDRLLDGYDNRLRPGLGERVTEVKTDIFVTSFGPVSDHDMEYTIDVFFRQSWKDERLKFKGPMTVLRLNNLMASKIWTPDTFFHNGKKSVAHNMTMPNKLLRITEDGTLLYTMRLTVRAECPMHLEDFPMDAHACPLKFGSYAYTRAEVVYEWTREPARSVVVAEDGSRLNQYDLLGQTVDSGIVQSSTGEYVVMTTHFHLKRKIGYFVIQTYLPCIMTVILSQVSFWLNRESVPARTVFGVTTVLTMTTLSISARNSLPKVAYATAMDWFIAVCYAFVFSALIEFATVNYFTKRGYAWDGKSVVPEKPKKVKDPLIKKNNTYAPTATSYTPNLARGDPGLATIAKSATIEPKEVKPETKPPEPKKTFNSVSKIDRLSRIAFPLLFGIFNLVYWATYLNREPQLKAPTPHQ
T1 sequence (P47870 whole entry): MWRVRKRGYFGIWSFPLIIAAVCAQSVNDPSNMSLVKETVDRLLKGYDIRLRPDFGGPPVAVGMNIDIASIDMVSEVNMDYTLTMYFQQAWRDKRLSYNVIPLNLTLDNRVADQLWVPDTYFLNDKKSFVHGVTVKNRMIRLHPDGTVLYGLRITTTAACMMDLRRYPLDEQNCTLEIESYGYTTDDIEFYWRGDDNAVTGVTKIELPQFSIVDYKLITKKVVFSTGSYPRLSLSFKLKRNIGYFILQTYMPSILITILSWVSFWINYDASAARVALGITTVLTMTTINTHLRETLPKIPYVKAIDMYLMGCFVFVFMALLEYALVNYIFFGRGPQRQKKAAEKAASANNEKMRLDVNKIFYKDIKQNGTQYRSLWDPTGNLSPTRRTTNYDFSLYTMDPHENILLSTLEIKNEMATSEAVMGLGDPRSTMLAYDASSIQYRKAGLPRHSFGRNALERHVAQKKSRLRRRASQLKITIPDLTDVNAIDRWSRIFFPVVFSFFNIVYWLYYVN
Outline: (§1)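 Stage V–VI Xenopus oocytes, defolliculated with 2 mg/mL collagenase, injected with α(1, 2, 3 or 5) and β2 cRNAs mixed 1:1, then kept at 18 °C in ND96 (pH 7.4). Enhancement = I(GABA+compound)/IGABA − 1. Curves were Hill-fitted for EC50. Bath DMSO was at most 0.3%, matched in controls.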

[2] = Octanol-water partition coefficient, log P of the compound; type: physicochemical; conditions: read-out: logP
[3] = biological target: T2, Gamma-aminobutyric acid receptor subunit alpha-2/beta-2 (Homo sapiens, UniProt P47869+P47870); test: Modulation of GABA Aalpha2beta2 receptor expressed in Xenopus laevis oocytes assessed as potentiation of GABA-induced chloride current at holding potential -70 mV by two-microelectrode voltage clamp technique; type: cell-based, Oocyte; outline: as §1
T2 sequence (P47870 whole entry): T1 sequence (P47870 whole entry)
T2 sequence (P47869 whole entry): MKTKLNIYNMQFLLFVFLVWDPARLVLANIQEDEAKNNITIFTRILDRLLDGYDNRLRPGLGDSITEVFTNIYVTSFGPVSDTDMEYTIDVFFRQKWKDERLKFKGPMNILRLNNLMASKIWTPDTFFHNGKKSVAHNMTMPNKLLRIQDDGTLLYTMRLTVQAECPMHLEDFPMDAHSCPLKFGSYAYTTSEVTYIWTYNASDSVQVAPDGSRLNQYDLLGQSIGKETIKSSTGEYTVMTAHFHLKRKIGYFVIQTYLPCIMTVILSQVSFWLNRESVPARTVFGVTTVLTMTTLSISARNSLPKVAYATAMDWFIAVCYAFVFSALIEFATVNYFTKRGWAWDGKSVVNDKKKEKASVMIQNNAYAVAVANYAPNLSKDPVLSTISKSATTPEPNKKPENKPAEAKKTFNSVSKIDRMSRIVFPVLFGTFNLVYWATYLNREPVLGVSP

[4] = biological target: T3, Gamma-aminobutyric acid receptor subunit alpha-3/ beta-2 (Homo sapiens, UniProt P34903+P47870); test: Modulation of GABA Aalpha3beta2 receptor expressed in Xenopus laevis oocytes assessed as potentiation of GABA-induced chloride current at holding potential -70 mV by two-microelectrode voltage clamp technique; type: cell-based, Oocyte; outline: as §1
T3 sequence (P47870 whole entry): T1 sequence (P47870 whole entry)
T3 sequence (P34903 whole entry): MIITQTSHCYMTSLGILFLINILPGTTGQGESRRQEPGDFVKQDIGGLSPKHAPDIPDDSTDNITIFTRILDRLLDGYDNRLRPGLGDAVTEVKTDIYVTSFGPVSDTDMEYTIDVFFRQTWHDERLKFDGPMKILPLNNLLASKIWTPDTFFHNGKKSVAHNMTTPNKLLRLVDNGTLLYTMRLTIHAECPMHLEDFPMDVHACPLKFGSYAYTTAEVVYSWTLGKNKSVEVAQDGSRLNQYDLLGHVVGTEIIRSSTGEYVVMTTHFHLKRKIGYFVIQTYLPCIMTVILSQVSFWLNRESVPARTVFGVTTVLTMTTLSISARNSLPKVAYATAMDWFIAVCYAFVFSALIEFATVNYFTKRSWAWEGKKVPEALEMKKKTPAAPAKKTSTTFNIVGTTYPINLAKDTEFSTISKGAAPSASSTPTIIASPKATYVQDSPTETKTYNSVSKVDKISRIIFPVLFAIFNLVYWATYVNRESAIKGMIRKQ

[5] = biological target: T4, Gamma-aminobutyric acid receptor subunit alpha-5/beta-2 (Homo sapiens, UniProt P31644+P47870); test: Modulation of GABA Aalpha5beta2 receptor expressed in Xenopus laevis oocytes assessed as potentiation of GABA-induced chloride current at holding potential -70 mV by two-microelectrode voltage clamp technique; type: cell-based, Oocyte; outline: as §1
T4 sequence (P47870 whole entry): T1 sequence (P47870 whole entry)
T4 sequence (P31644 whole entry): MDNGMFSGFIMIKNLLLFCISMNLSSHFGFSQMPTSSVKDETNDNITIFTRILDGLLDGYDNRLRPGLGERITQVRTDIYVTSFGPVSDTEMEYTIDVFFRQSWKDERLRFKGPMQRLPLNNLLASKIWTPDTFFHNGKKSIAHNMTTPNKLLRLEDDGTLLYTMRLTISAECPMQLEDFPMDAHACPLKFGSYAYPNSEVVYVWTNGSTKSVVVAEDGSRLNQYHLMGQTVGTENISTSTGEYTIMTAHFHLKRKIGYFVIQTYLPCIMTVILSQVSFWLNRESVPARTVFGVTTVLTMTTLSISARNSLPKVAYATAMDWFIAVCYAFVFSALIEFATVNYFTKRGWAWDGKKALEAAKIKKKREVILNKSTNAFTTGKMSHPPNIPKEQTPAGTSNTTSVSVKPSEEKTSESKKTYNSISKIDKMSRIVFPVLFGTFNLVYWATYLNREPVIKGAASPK

[6] = biological target: T5, GABA-A receptor; GABA-A site (alpha1/beta2 interface) (Homo sapiens) (UniProt P14867+P47870); test: Modulation of GABA Aalpha1beta2 receptor expressed in Xenopus laevis oocytes assessed as potentiation of GABA-induced chloride current at holding potential -70 mV by two-microelectrode voltage clamp technique relative to GABA; type: cell-based; conditions: Oocyte
Outline: (§2)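 Oocytes were injected with α1, α2, α3 or α5 plus β2 cRNA at a 1:1 ratio and stored at 18 °C in ND96, pH 7.4. Enhancement was (I(GABA+compound)/IGABA)−1, and concentration-response data were Hill-fitted for EC50 and nH. Matched DMSO was ≤0.3%.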

[7] = biological target: Gamma-aminobutyric acid receptor subunit alpha-2/beta-2 (Homo sapiens) (UniProt P47870+P47869); test: Modulation of GABA Aalpha2beta2 receptor expressed in Xenopus laevis oocytes assessed as potentiation of GABA-induced chloride current at holding potential -70 mV by two-microelectrode voltage clamp technique relative to GABA; type: cell-based; conditions: Oocyte; outline: as §2
[8] = biological target: Gamma-aminobutyric acid receptor subunit alpha-3/ beta-2 (Homo sapiens) (UniProt P47870+P34903); test: Modulation of GABA Aalpha3beta2 receptor expressed in Xenopus laevis oocytes assessed as potentiation of GABA-induced chloride current at holding potential -70 mV by two-microelectrode voltage clamp technique relative to GABA; type: cell-based; conditions: Oocyte; outline: as §2
[9] = biological target: Gamma-aminobutyric acid receptor subunit alpha-5/beta-2 (Homo sapiens) (UniProt P47870+P31644); test: Modulation of GABA Aalpha5beta2 receptor expressed in Xenopus laevis oocytes assessed as potentiation of GABA-induced chloride current at holding potential -70 mV by two-microelectrode voltage clamp technique relative to GABA; type: cell-based; conditions: Oocyte; outline: as §2
[10] = biological target: T5, GABA-A receptor; GABA-A site (alpha1/beta2 interface) (Homo sapiens); test: Modulation of GABA Aalpha1beta2 receptor expressed in Xenopus laevis oocytes assessed as potentiation of GABA-induced chloride current at holding potential -70 mV at 30 uM by two-microelectrode voltage clamp technique relative to GABA; type: cell-based; conditions: Oocyte
Outline: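 Single-concentration screen at 30 μM on α1β2 receptors (cRNA 1:1) in Xenopus oocytes. Enhancement was (I(GABA+compound)/IGABA)−1. DMSO was matched in control and test solutions, maximum 0.3% in the bath.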

[11] = system: Oocyte; test: Modulation of GABA alpha1beta2gamma2s receptor expressed in Xenopus laevis oocytes assessed as potentiation of GABA-induced chloride current at holding potential -70 mV at 300 nM by two-microelectrode voltage clamp technique relative to GABA; type: cell-based
Outline: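 Xenopus oocytes were injected with α1, β2 and γ2s cRNAs mixed 1:1:10 and stored at +18 °C in ND96 at pH 7.4. Chloride current was recorded by two-electrode voltage clamp at -70 mV and ambient temperature. Compound was co-applied with GABA at 3–7% of maximal current, set for each oocyte. Enhancement was calculated as (I(GABA+compound)/IGABA) − 1 with matched DMSO.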

With CCCc1cc(N)c(O)c(-c2ccc(OC)c(CCC)c2)c1 the EC50 [1] was 9.2 µM, the logP [2] was 5.38 and the EC50 [3] was 3.2 µM. For the same molecule, the EC50 [4] was 8.4 µM, the EC50 [5] was 5.3 µM and the Smax [6] was 2260%. The Smax [7] was 2980%, the Smax [8] was 2380% and the Smax [9] was 1870%. For the same molecule, the Activity [10] was 2020%.

Work on CN1C(=O)CN=C(c2ccccc2)c2cc(Cl)ccc21 yielded an Activity [11] of 104%.

C=CCc1cc(NC(C)=O)c(O)c(-c2ccc(OC)c(CC=C)c2)c1 gave an EC50 [1] of 3.8 µM, a logP [2] of 4.75 and an EC50 [3] of 7.9 µM. It also gave an EC50 [4] of 9 µM, an EC50 [5] of 2.3 µM and an Smax [6] of 2600%. It also gave an Smax [7] of 5200%, an Smax [8] of 3670% and an Smax [9] of 1010%. For the same molecule, the Activity [10] was 2630%.
